# How the values were obtained:
# [1] = target: T1, Beta-lactamase SHV-1 (Klebsiella pneumoniae) (UniProt P0AD64); test: Inhibition of Klebsiella pneumoniae KP1082 SHV-1 assessed as biapenem MIC at 4 ug/ml by broth microdilution method
# T1 sequence (whole entry): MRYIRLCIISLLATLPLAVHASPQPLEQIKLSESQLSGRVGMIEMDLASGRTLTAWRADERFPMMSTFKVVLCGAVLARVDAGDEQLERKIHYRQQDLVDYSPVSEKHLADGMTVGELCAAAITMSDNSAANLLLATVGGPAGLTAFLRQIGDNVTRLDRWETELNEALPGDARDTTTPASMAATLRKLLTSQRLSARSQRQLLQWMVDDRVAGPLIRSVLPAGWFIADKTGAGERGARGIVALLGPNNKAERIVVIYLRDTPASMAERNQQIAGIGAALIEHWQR
# How it was run: (§1)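 CLSI broth microdilution (M07-A9, 2012) MIC of the carbapenem against clinical serine carbapenemase-producing strain, tested alone and with the inhibitor held at a fixed 4 μg/mL.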
# [2] = target: Beta-lactamase (Enterobacter cloacae) (UniProt G8A3U3); test: Inhibition of Enterobacter cloacae ECL1003 TEM assessed as cefepime MIC at 4 ug/ml by broth microdilution method
# [3] = target: Beta-lactamase TEM (Enterobacter cloacae) (UniProt Q6W9J1); test: Inhibition of Enterobacter cloacae ECL1058 TEM-1 assessed as meropenem MIC at 4 ug/ml by broth microdilution method
# [4] = test system: Klebsiella oxytoca; test: Inhibition of Klebsiella oxytoca KX1017 SHV-30 assessed as ertapenem MIC at 4 ug/ml by broth microdilution method
# [5] = Volume of distribution at steady state in human at 1 g administered as 3 hrs of infusion; assay type: ADME, organism-based; conditions: in vivo, iv, read-out: Vdss
# How it was run: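 Healthy volunteers received 3 h infusions. Plasma concentrations were fit to a noncompartmental model to derive steady-state volume of distribution at the 1 g dose.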
# [6] = target: Carbapenem-hydrolyzing beta-lactamase KPC (Klebsiella oxytoca) (UniProt Q848S6); test: Inhibition of Klebsiella oxytoca KX1019 KPC-2 assessed as biapenem MIC at 4 ug/ml by broth microdilution method
# [7] = target: Carbapenem-hydrolyzing beta-lactamase KPC (Klebsiella oxytoca) (UniProt Q848S6); test: Inhibition of Klebsiella oxytoca KX1017 KPC-2 assessed as ertapenem MIC at 4 ug/ml by broth microdilution method
# [8] = test system: Klebsiella oxytoca; test: Inhibition of Klebsiella oxytoca KX1017 SHV-30 assessed as imipenem MIC at 4 ug/ml by broth microdilution method
# [9] = test system: Klebsiella pneumoniae; test: Inhibition of Klebsiella pneumoniae KP1004 SHV-11 assessed as imipenem MIC at 4 ug/ml by broth microdilution method; how it was run: as §1
# [10] = test system: Klebsiella pneumoniae; test: Inhibition of Klebsiella pneumoniae KP1084 SHV-11 assessed as imipenem MIC at 4 ug/ml by broth microdilution method
# [11] = target: T1, Beta-lactamase SHV-1 (Klebsiella pneumoniae); test: Inhibition of Klebsiella pneumoniae KP1082 SHV-1 assessed as meropenem MIC at 4 ug/ml by broth microdilution method; how it was run: as §1
# [12] = target: T2, Class A carbapenemase (Enterobacter cloacae) (UniProt A7WP95); test: Inhibition of Enterobacter cloacae ECL1058 KPC-3 assessed as meropenem MIC at 4 ug/ml by broth microdilution method
# T2 sequence (whole entry): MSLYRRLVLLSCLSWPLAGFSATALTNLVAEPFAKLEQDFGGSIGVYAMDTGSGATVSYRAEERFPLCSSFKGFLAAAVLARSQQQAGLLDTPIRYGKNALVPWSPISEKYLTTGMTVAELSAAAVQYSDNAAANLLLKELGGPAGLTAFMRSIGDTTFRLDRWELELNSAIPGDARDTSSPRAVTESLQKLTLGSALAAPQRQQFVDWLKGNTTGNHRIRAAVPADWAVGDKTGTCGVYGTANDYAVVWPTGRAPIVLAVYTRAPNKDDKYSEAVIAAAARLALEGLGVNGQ
# [13] = test system: Klebsiella oxytoca; test: Inhibition of Klebsiella oxytoca KX1019 OXA-2 assessed as biapenem MIC at 4 ug/ml by broth microdilution method
# [14] = target: Beta-lactamase TEM (Enterobacter cloacae) (UniProt Q6W9J1); test: Inhibition of Enterobacter cloacae ECL1058 TEM-1 assessed as biapenem MIC at 4 ug/ml by broth microdilution method
# [15] = target: Class A carbapenemase KPC-2 (Escherichia coli) (UniProt A8DS27); test: Inhibition of Escherichia coli EC1007 KPC-3 assessed as imipenem MIC at 4 ug/ml by broth microdilution method
# [16] = target: Chymase (Homo sapiens, UniProt P23946); test: Inhibition of chymase (unknown origin) using Suc-AAPF-AMC as substrate preincubated for 10 mins followed by substrate addition measured for 30 mins by spectrophotometric analysis
# Chymase, sequence (P23946 whole entry): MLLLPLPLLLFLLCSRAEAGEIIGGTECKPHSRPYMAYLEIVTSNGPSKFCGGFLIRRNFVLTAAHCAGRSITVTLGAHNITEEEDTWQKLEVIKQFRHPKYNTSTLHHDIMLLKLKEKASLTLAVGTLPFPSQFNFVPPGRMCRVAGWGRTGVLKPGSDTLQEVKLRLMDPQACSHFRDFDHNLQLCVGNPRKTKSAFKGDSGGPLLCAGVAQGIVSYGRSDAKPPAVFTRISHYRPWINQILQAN
# How it was run: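 Commercial chymase in 100 mM Tris, pH 8.0, 2 M NaCl, 0.01% Triton X-100. Mixed with inhibitor at various concentrations for 10 min at 37 °C before Suc-AAPF-AMC (listed at 40 μM), then fluorescence followed for 30 min. Rates were taken relative to a no-treatment control; IC50 is the concentration giving 50% inhibition.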
# [17] = test system: Homo sapiens; test: Clearance in human at 1 g administered as 3 hrs of infusion; assay type: ADME, organism-based; conditions: in vivo, iv
# [18] = target: Class A carbapenemase KPC-2 (Escherichia coli) (UniProt A8DS27); test: Inhibition of Escherichia coli EC1007 KPC-3 assessed as biapenem MIC at 4 ug/ml by broth microdilution method
# [19] = test system: Klebsiella pneumoniae; test: Inhibition of Klebsiella pneumoniae KP1010 SHV-12 assessed as cefepime MIC at 4 ug/ml by broth microdilution method
# How it was run: (§2)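 CLSI broth microdilution (M07-A9) against clinical strains expressing serine β-lactamases.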
# [20] = target: Carbapenem-hydrolyzing beta-lactamase KPC (Klebsiella oxytoca) (UniProt Q848S6); test: Inhibition of Klebsiella oxytoca KX1019 KPC-2 assessed as imipenem MIC at 4 ug/ml by broth microdilution method
# [21] = target: Beta lactamase TEM-1 (Klebsiella pneumoniae) (UniProt Q7B899); test: Inhibition of Klebsiella pneumoniae KP1084 TEM-1 assessed as meropenem MIC at 4 ug/ml by broth microdilution method; how it was run: as §1
# [22] = Half life in rat at 300 mg/kg, iv administered as 0.5 hrs infusion by HPLC-MS method; assay type: ADME, organism-based; conditions: in vivo
# [23] = test system: Klebsiella oxytoca; test: Inhibition of Klebsiella oxytoca KX1001 OXA-2 assessed as cefepime MIC at 4 ug/ml by broth microdilution method; how it was run: as §2
# [24] = Cmax in human at 1 g administered as 3 hrs of infusion; assay type: ADME, organism-based; set-up: dose 1 g; conditions: in vivo, iv
# [25] = test system: Klebsiella oxytoca; test: Inhibition of Klebsiella oxytoca KX1017 OXA-2 assessed as meropenem MIC at 4 ug/ml by broth microdilution method
# [26] = Inhibition of Escherichia coli recombinant KPC-2 assessed as substrate nitrocefin degradation preincubated for 10 mins followed by substrate addition measured every 10 secs for 10 mins by spectrophotometric analysis
# How it was run: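 β-Lactamases purified from overexpressing recombinant E. coli. Enzyme preincubated with inhibitor at varying concentrations for 10 min at room temperature in 50 mM Na phosphate pH 7.0, 0.1 mg/mL BSA. Then 50 μM nitrocefin (final) added and cleavage read at 490 nm every 10 s for 10 min. Ki derived by the Waley method.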
# [27] = target: Carbapenem-hydrolyzing beta-lactamase KPC (Klebsiella oxytoca) (UniProt Q848S6); test: Inhibition of Klebsiella oxytoca KX1017 KPC-2 assessed as meropenem MIC at 4 ug/ml by broth microdilution method; how it was run: as §1
compound,measurement,setting,value
O=C(O)C[C@@H]1CC[C@H](NC(=O)Cc2cccs2)B(O)O1 [VABORBACTAM],MIC,[1],< 0.06 µg/mL
same,MIC,[2],8 µg/mL
same,MIC,[3],< 0.06 µg/mL
same,MIC,[4],0.25 µg/mL
same,Vd,[5],21 L
same,MIC,[6],0.25 µg/mL
same,MIC,[7],0.25 µg/mL
same,MIC,[8],0.13 µg/mL
same,MIC,[9],≤ 0.06 µg/mL
same,MIC,[10],0.25 µg/mL
same,MIC,[11],< 0.06 µg/mL
same,MIC,[12],< 0.06 µg/mL
same,MIC,[13],0.25 µg/mL
same,MIC,[14],< 0.06 µg/mL
same,MIC,[15],0.13 µg/mL
same,IC50,[16],> 1000 µM
same,clearance,[17],12.8 L/h
same,MIC,[18],< 0.06 µg/mL
same,MIC,[19],0.25 µg/mL
same,MIC,[20],0.13 µg/mL
same,MIC,[21],0.5 µg/mL
same,half-life,[22],15.6 min
same,MIC,[23],0.5 µg/mL
same,Cmax,[24],22000 ng/mL
same,MIC,[25],< 0.06 µg/mL
same,Ki,[26],0.069 µM
same,MIC,[27],< 0.06 µg/mL

# From ChEMBL document CHEMBL3576866, “Discovery of a Cyclic Boronic Acid β-Lactamase Inhibitor (RPX7009) with Utility vs Class A Serine Carbapenemases” (J Med Chem, 2015)
